What was measured:
[1] = test system: Mus musculus; assay: Body Weight Difference (BWD) of test animals administered with 100 mg/kg compound is determined on day 5 for P388 tumor cells; assay type: functional
How it was run: (§1)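 P388 leukaemia: about 10^6 cells in ascitic fluid inoculated ip on day 0 (CD2F1 mice). Compound given ip in normal saline as a freshly prepared solution or suspension, once daily on days 1–5. Treated-minus-control body weight difference in g, taken as day 5 minus day 1 weight. Groups of six.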

[2] = test system: Mus musculus; assay: Body Weight Difference (BWD) of test animals administered with 200 mg/kg compound is determined on day 5 for P388 tumor cells; assay type: functional; how it was run: as §1
[3] = test system: Mus musculus; assay: Body Weight Difference (BWD) of test animals administered with 400 mg/kg compound is determined on day 5 for P388 tumor cells; assay type: functional; how it was run: as §1
[4] = test system: Mus musculus; assay: Body Weight Difference (BWD) of test animals administered with 50 mg/kg compound is determined on day 5 for P388 tumor cells; assay type: functional; how it was run: as §1
[5] = test system: Mus musculus; assay: Ability of 200 mg/kg of compound to kill tumor cells in mice is expressed as the log of the tumor cell population at the onset of treatment minus the log of the tumor cell population at the end of treatment; assay type: functional
[6] = test system: Mus musculus; assay: Toxicity day evaluation was carried out on day 5 for animal dosed with 100 mg/kg compound; 6/6; assay type: organism-based; parameters: dose 100 mg/kg; settings: in vivo
[7] = test system: Mus musculus; assay: Toxicity day evaluation was carried out on day 5 for animal dosed with 200 mg/kg compound; 6/6; assay type: organism-based; parameters: dose 200 mg/kg; settings: in vivo
[8] = test system: Mus musculus; assay: Toxicity day evaluation was carried out on day 5 for animal dosed with 400 mg/kg compound; 6/6; assay type: organism-based; parameters: dose 400 mg/kg; settings: in vivo
[9] = test system: Mus musculus; assay: Toxicity day evaluation was carried out on day 5 for animal dosed with 50 mg/kg compound; 6/6; assay type: organism-based; parameters: dose 50 mg/kg; settings: in vivo
[10] = test system: Mus musculus; assay: Ability of 400 mg/kg of compound to kill tumor cells in mice is expressed as the log of the tumor cell population at the onset of treatment minus the log of the tumor cell population at the end of treatment; assay type: functional
[11] = test system: Mus musculus; assay: Body Weight Difference (BWD) of test animals administered with 25 mg/kg compound is determined on day 5 for P388 tumor cells; assay type: functional; how it was run: as §1
[12] = test system: Mus musculus; assay: Ability of 12.5 mg/kg of compound to kill tumor cells in mice is expressed as the log of the tumor cell population at the onset of treatment minus the log of the tumor cell population at the end of treatment.; assay type: functional
[13] = test system: Mus musculus; assay: Ability of 25 mg/kg of compound to kill tumor cells in mice is expressed as the log of the tumor cell population at the onset of treatment minus the log of the tumor cell population at the end of treatment.; assay type: functional
[14] = test system: Mus musculus; assay: The percent of the median survival time of test mice compared to control mice is determined for mice administered with 400 mg/kg compound.; assay type: functional
[15] = test system: Mus musculus; assay: Ability of 50 mg/kg of compound to kill tumor cells in mice is expressed as the log of the tumor cell population at the onset of treatment minus the log of the tumor cell population at the end of treatment.; assay type: functional
[16] = test system: Mus musculus; assay: Toxicity day evaluation was carried out on day 5 for animal dosed with 25 mg/kg compound; 6/6; assay type: organism-based; parameters: dose 25 mg/kg; settings: in vivo
[17] = test system: Mus musculus; assay: Toxicity day evaluation was carried out on day 5 for animal dosed with 12.5 mg/kg compound; 6/6; assay type: organism-based; parameters: dose 12.5 mg/kg; settings: in vivo
[18] = test system: Mus musculus; assay: Body Weight Difference (BWD) of test animals administered with 12.5 mg/kg compound is determined on day 5 for P388 tumor cells; assay type: functional; how it was run: as §1
[19] = test system: Mus musculus; assay: The percent of the median survival time of test mice compared to control mice is determined for mice administered with 50 mg/kg compound.; assay type: functional
[20] = test system: Mus musculus; assay: The percent of the median survival time of test mice compared to control mice is determined for mice administered with 100 mg/kg compound; assay type: functional
[21] = test system: Mus musculus; assay: The percent of the median survival time of test mice compared to control mice is determined for mice administered with 200 mg/kg compound; assay type: functional
[22] = test system: Mus musculus; assay: The percent of the median survival time of test mice compared to control mice is determined for mice administered with 400 mg/kg compound; assay type: functional
[23] = test system: Mus musculus; assay: Toxicity day evaluation was carried out on day 5 for animal dosed with 200 mg/kg compound; 5/6; assay type: organism-based; parameters: dose 200 mg/kg; settings: in vivo
[24] = test system: Mus musculus; assay: Ability of 25 mg/kg of compound to kill tumor cells in mice is expressed as the log of the tumor cell population at the onset of treatment minus the log of the tumor cell population at the end of treatment; assay type: functional
[25] = test system: Mus musculus; assay: The percent of the median survival time of test mice compared to control mice is determined for mice administered with 50 mg/kg compound; assay type: functional

SMILES | BWD [1] [g] | BWD [2] [g] | BWD [3] [g] | BWD [4] [g] | KE [5] | Survivors / animals tested [6] | Survivors / animals tested [7] | Survivors / animals tested [8] | Survivors / animals tested [9] | BWD [11] [g] | Survivors / animals tested [16] | Survivors / animals tested [17] | BWD [18] [g] | T/C [19] [%] | T/C [20] [%] | T/C [21] [%] | T/C [22] [%] | also measured
CNC(=O)OCc1nc(SC)n(Cc2ccccc2)c1COC(=O)NC | 0.4 | -0.4 | -1.2 | 0.9 | -0.44 | 6 | 6 | 6 | 6 |  |  |  |  |  |  |  |  | KE [10]: -0.71
CSc1nc(COC(=O)NC(C)C)c(COC(=O)NC(C)C)n1C | -1.2 | -1.8 | -3.4 | 0 |  | 6 | 6 | 6 | 6 | 0.4 | 6 | 6 | 2.6 | 130 |  |  |  | KE [12]: -1.4; KE [13]: -0.91; T/C [14]: 70%; KE [15]: -0.56
CC(C)NC(=O)OCc1ncn(-c2ccccc2)c1COC(=O)NC(C)C | 0.6 | 0.2 | -2.3 | 0.8 |  | 6 | 6 | 6 | 6 | -0.1 | 6 | 6 | -0.4 | 97 | 91 | 90 | 90 | 
CSc1nc(COC(=O)NC(C)C)c(COC(=O)NC(C)C)n1-c1ccccc1 | -2 | -2.8 | -4.8 | 0.3 | -1.64 | 6 |  | 6 | 6 | 0.6 | 6 | 6 | -0.2 |  | 97 | 90 | 100 | Survivors / animals tested [23]: 5; KE [24]: -1.55; T/C [25]: 95%

Source: ChEMBL document CHEMBL1124663, “Design, synthesis, antineoplastic activity, and chemical properties of bis(carbamate) derivatives of 4,5-bis(hydroxymethyl)imidazole” (J Med Chem, 1989)
